Among the data in ChEMBL document CHEMBL3112444, “Synthesis and anticancer activity of focused compound libraries from the natural product lead, oroidin” (2014) are inhibition of growth values, retold here.

Assay [1] can be described thus: Cytotoxicity against mouse SMA cells assessed as growth inhibition at 25 uM after 72 hrs by MTT assay relative to control. It counts as functional. The following applies: read-out: GI. The procedure, abridged: (§1)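 Cells in logarithmic growth kept in DMEM with 10% FBS, 10 mM sodium bicarbonate, penicillin 100 IU/mL, glutamine 4 mM, at 37 °C under 5% CO2. Plated in duplicate at 2500–4000 cells/well. Compound (30 mM DMSO stock) added 24 h after plating. MTT read at 540 nm after 72 h exposure.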

For another assay, the system named is A2780. Put plainly: Cytotoxicity against human A2780 cells assessed as growth inhibition at 25 uM after 72 hrs by MTT assay relative to control. It counts as functional. The following applies: A2780, 72 h, read-out: GI. The procedure, abridged: as §1
Background: Tetrazolium assays rely on reduction of a dye to a coloured formazan, in cell work by metabolically active cells.

A short description of assay [2]: Cytotoxicity against human H460 cells assessed as growth inhibition at 25 uM after 72 hrs by MTT assay relative to control. It counts as functional. Conditions: NCI-H460, 72 h, read-out: GI. The essentials: as §1
Assay [3] can be described thus: Cytotoxicity against human U87 cells assessed as growth inhibition at 25 uM after 72 hrs by MTT assay relative to control. It counts as functional, U-87MG ATCC. The following applies: U-87 MG, read-out: GI. The essentials:
as §1

The next assay has as its system A-431. Kind of assay: Cytotoxicity against human A431 cells assessed as growth inhibition at 25 uM after 72 hrs by MTT assay relative to control. Conditions: A-431, 72 h, read-out: GI. It counts as functional. The procedure, abridged:
as §1

A further assay relates to DU-145. Kind of assay: Cytotoxicity against human DU145 cells assessed as growth inhibition at 25 uM after 72 hrs by MTT assay relative to control. It counts as functional. Conditions: DU-145, 72 h, read-out: GI. The essentials: as §1
Assay [4] is described as follows: Cytotoxicity against human BE(2)-C cells assessed as growth inhibition at 25 uM after 72 hrs by MTT assay relative to control. It counts as functional. Conditions: read-out: GI. The procedure, abridged: as §1
The test system of a further assay is SW480. Put plainly: Cytotoxicity against human SW480 cells assessed as growth inhibition at 25 uM after 72 hrs by MTT assay relative to control. It counts as functional. Conditions: SW480, 72 h, read-out: GI. The procedure, abridged: as §1
The next assay deals with HT-29. Put plainly: Cytotoxicity against human HT-29 cells assessed as growth inhibition at 25 uM after 72 hrs by MTT assay relative to control. It counts as functional. Conditions: HT-29, 72 h, read-out: GI. The procedure, abridged:
as §1

Assay [5] in a line: Cytotoxicity against human SJ-G2 cells assessed as growth inhibition at 25 uM after 72 hrs by MTT assay relative to control. It counts as functional. The following applies: SJ-G2, 72 h, read-out: GI. The procedure, abridged: as §1
Assay [6] is described as follows: Cytotoxicity against human MIA cells assessed as growth inhibition at 25 uM after 72 hrs by MTT assay relative to control. It counts as functional. The following applies: read-out: GI. The essentials: as §1
For the next assay, the system named is MCF7. Kind of assay: Cytotoxicity against human MCF7 cells assessed as growth inhibition at 25 uM after 72 hrs by MTT assay relative to control. It counts as functional. Conditions: MCF7, 72 h, read-out: GI. The essentials:
as §1

On to `COc1ccc(CNC(=O)c2ccc[nH]2)cc1`, for which the inhibition of growth at 25 µM in assay [1] was under 0%; in the assay on A2780 it was 6%; in assay [2], 2%; in assay [3], under 0%; in the assay on A-431 it was under 0%; in the assay on DU-145 it was 8%. Also, the inhibition of growth at 25 µM was under 0% in assay [4]; 10% in the assay on SW480; 3% with HT-29; under 0% in [5]; 6% in assay [6]; 5% in the assay on MCF7.
`O=C(NCCc1ccc2ccccc2c1)c1cc(Br)c(Br)[nH]1`: the inhibition of growth at 25 µM in assay [1] was 17%; in the assay on A2780 it was 52%; in assay [2], 12%; in assay [3], under 0%; with A-431, 15%; in the assay on DU-145, 14%. Further, the inhibition of growth at 25 µM in [4] was under 0%; in the assay on SW480, under 0%; in the assay with HT-29, 28%; in assay [5], 10%; in [6] it was 21%; in the assay with MCF7 it was 53%.
As to `O=C(NCC(c1ccccc1)c1ccccc1)c1ccc[nH]1`, the inhibition of growth at 25 µM came to 15% in assay [1]; 27% with A2780; 11% in assay [2]; 14% in [3]; 30% in the assay on A-431; 8% with DU-145. Also, the inhibition of growth at 25 µM in assay [4] was under 0%; with SW480 it was under 0%; in the assay with HT-29 it was 29%; in assay [5], 53%; in assay [6] it was 32%; in the assay on MCF7, 52%.
With `O=C(NCCCn1cccn1)c1ccc[nH]1`, the inhibition of growth at 25 µM in assay [1] came to 8%; in the assay on A2780, 10%; in assay [2], 14%; in assay [3], 9%; in the assay with A-431 it was 1%; in the assay on DU-145, 7%. The inhibition of growth at 25 µM in assay [4] was 1%; in the assay with SW480, 9%; in the assay on HT-29, 4%; in assay [5], under 0%; in assay [6], 19%; with MCF7 it was 7%.
For the compound `O=C(NCCCn1cccn1)c1cc(Br)c(Br)[nH]1`, the inhibition of growth at 25 µM in [1] was 6%; in the assay with A2780 it was 15%; in assay [2] it was 14%; in assay [3], under 0%; in the assay on A-431 it was 3%; in the assay with DU-145, 5%. For the same compound, the inhibition of growth at 25 µM in assay [4] is 6%; with SW480, under 0%; with HT-29, 4%; in assay [5], under 0%; in [6], 3%; with MCF7, 12%.
Take `Cc1nccn1CCCNC(=O)c1ccc[nH]1`: the inhibition of growth at 25 µM was under 0% in assay [1]; 1% with A2780; 3% in assay [2]; 3% in assay [3]; under 0% in the assay on A-431; 5% in the assay on DU-145. The inhibition of growth at 25 µM in assay [4] is under 0%; with SW480, 7%; in the assay on HT-29 it was 5%; in [5] it was under 0%; in assay [6] it was 4%; with MCF7, 8%.
Turning to `Cc1nccn1CCCNC(=O)c1cc(Br)c(Br)[nH]1`, the inhibition of growth at 25 µM in [1] was 11%; with A2780, 21%; in assay [2], 22%; in assay [3] it was under 0%; with A-431, 11%; in the assay on DU-145, 28%. Also, the inhibition of growth at 25 µM stood at 20% in assay [4]; 26% in the assay on SW480; 10% in the assay on HT-29; 10% in assay [5]; 15% in assay [6]; 36% in the assay with MCF7.
On to `O=C(NCCc1c[nH]cn1)c1ccc[nH]1`, for which the inhibition of growth at 25 µM in assay [1] was 0%; in the assay with A2780, 11%; in assay [2], 0%; in [3], 6%; in the assay with A-431, 3%; in the assay on DU-145 it was 5%. For the same compound, the inhibition of growth at 25 µM in assay [4] was under 0%; with SW480 it was 1%; in the assay with HT-29, 11%; in assay [5], under 0%; in assay [6], 7%; in the assay with MCF7 it was 1%.
`O=C(NCCc1c[nH]cn1)c1cc(Br)c(Br)[nH]1`: the inhibition of growth at 25 µM in assay [1] was 18%; in the assay with A2780, 37%; in [2], 35%; in [3], 5%; with A-431, 2%; in the assay with DU-145 it was under 0%. Further, the inhibition of growth at 25 µM came out at 13% in assay [4]; 12% in the assay on SW480; 11% with HT-29; 11% in [5]; 20% in assay [6]; 23% with MCF7.
As to `COc1ccc(CNC(=O)c2cc(Br)c(Br)[nH]2)cc1`, the inhibition of growth at 25 µM is 23% in [1]; 48% with A2780; 13% in assay [2]; under 0% in assay [3]; 12% in the assay with A-431; under 0% in the assay with DU-145. The inhibition of growth at 25 µM was under 0% in [4]; under 0% with SW480; 14% with HT-29; 4% in [5]; 14% in assay [6]; 30% with MCF7.
As to `O=C(NCCc1ccc(O)cc1)c1ccc[nH]1`, the inhibition of growth at 25 µM in assay [1] is under 1%; in the assay on A2780, 18%; in assay [2], 2%; in assay [3], 2%; in the assay on A-431 it was under 0%; in the assay with DU-145, under 0%. Also, the inhibition of growth at 25 µM in [4] is under 0%; in the assay with SW480 it was 5%; with HT-29, 3%; in assay [5], 11%; in [6] it was 6%; in the assay with MCF7, 8%.
Turning to `CCc1ccc(CCNC(=O)c2ccc[nH]2)cc1`, the inhibition of growth at 25 µM was 8% in assay [1]; under 0% in the assay with A2780; 3% in [2]; 0% in assay [3]; 0% with A-431; 1% in the assay with DU-145. Moreover, the inhibition of growth at 25 µM in assay [4] is under 0%; in the assay on SW480, under 0%; in the assay with HT-29 it was 22%; in assay [5], under 0%; in [6] it was 12%; in the assay on MCF7 it was 19%.
Regarding `CCc1ccc(CCNC(=O)c2cc(Br)c(Br)[nH]2)cc1`, the inhibition of growth at 25 µM in [1] was determined as 79%; with A2780, 67%; in assay [2], 23%; in [3], 6%; in the assay on A-431, 22%; with DU-145, 7%. The inhibition of growth at 25 µM was 20% in [4]; 5% in the assay with SW480; 81% in the assay on HT-29; 22% in [5]; 31% in [6]; 88% in the assay with MCF7.
Consider `O=C(NCCc1ccc2ccccc2c1)c1ccc[nH]1`, for which the inhibition of growth at 25 µM in assay [1] was 16%; in the assay with A2780, 13%; in [2] it was 23%; in assay [3], under 1%; with A-431 it was 8%; in the assay on DU-145, 20%. Further, the inhibition of growth at 25 µM in [4] was under 0%; in the assay on SW480 it was 3%; with HT-29, 19%; in assay [5] it was 8%; in assay [6] it was 20%; in the assay with MCF7 it was 23%.
